For orientation: fraction unbound means free concentration divided by total concentration. The bioavailability is the share of a dose that reaches the circulation, judged against a reference dose that is usually intravenous. A higher bioavailability goes with much systemic uptake. As a reminder, the Cmax is the highest concentration seen after dosing.

For data set [1], the target named is T1, Cytochrome P450 3A5 (Homo sapiens, UniProt P20815). The data set can be described thus: Activity of human recombinant CYP3A5 in supersomes assessed as enzyme-mediated drug metabolism at 0.05 to 0.1 uM after 30 mins by LC/MS analysis. It counts as ADME. Conditions: 0.5 h. In outline: (§1)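 Recombinant P450 (CYP1A2 50, CYP2C8 158, CYP2D6 72, CYP3A4 66, CYP3A5 50 pmol/ml; 0.5 mg/ml protein) incubated with 0.1 µM N-DMI, and also 0.05 µM with CYP2C8/3A4/3A5. Run in 0.1 M sodium phosphate pH 7.4 with 1 mM NADPH at 37°C, in triplicate. N-DMI depletion was followed by LC-MS/MS; k_dep was fitted over 0–30 min and CLint = k_dep/[P450].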
T1 sequence (P20815 whole entry): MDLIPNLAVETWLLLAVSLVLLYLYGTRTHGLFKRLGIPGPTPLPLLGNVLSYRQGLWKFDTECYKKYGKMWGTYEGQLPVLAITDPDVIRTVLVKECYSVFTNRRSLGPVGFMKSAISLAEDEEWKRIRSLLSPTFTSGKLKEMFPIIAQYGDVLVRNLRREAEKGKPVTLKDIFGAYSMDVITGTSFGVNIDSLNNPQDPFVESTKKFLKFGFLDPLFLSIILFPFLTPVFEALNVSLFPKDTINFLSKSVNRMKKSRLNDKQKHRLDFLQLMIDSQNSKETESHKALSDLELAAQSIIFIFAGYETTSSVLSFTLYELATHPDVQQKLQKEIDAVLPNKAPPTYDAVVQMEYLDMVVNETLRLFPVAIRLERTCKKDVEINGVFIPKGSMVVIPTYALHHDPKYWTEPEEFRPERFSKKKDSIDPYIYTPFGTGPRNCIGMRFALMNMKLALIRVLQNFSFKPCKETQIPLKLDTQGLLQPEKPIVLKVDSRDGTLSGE

The target in data set [2] is T2, Cytochrome P450 3A4 (Homo sapiens, UniProt P08684). The data set can be described thus: Activity of human recombinant CYP3A4 in supersomes assessed as enzyme-mediated drug metabolism at 0.05 to 0.1 uM after 30 mins by LC/MS analysis. It counts as ADME. As to conditions: 0.5 h. In outline: as §1
T2 sequence (P08684 whole entry): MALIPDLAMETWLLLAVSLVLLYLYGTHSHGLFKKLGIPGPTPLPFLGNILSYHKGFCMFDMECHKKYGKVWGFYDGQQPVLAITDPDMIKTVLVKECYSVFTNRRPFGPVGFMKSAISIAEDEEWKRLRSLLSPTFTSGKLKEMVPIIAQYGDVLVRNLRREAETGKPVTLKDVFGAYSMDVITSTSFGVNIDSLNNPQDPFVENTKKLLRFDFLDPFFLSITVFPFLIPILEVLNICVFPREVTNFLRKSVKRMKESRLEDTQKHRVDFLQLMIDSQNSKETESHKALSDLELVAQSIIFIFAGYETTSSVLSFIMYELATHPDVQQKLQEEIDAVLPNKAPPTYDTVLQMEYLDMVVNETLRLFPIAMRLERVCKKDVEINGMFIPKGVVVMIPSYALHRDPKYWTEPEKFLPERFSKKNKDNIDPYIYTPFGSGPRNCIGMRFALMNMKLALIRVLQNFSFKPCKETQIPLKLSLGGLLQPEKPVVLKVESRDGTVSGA
For data set [3], the target named is T3, Cytochrome P450 1A2 (Homo sapiens, UniProt P05177).
T3 sequence (P05177 whole entry): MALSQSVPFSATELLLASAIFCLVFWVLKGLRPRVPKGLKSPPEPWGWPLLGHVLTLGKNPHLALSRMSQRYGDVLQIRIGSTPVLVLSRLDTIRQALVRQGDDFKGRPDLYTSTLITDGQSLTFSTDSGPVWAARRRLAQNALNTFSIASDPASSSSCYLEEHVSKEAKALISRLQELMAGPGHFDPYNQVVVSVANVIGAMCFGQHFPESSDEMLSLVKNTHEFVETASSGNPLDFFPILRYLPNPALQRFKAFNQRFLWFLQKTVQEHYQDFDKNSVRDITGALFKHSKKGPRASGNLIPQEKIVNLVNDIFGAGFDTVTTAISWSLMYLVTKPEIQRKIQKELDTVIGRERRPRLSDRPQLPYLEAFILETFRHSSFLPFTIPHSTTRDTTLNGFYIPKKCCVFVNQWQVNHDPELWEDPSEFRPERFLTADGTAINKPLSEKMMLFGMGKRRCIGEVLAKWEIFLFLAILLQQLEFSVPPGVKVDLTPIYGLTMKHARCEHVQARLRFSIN
The data set can be described thus: Activity of human recombinant CYP1A2 in supersomes assessed as intrinsic clearance for enzyme-mediated drug metabolism by LC/MS analysis.

A further data set relates to CYP2D6. The data set is described as follows: Fraction unbound in human liver microsomes containing CYP2D6 after 60 mins. In kind it is ADME. For orientation: Liver microsomes are vesicles of endoplasmic reticulum, rich in cytochrome P450 enzymes.
In data set [4] the target is T3, Cytochrome P450 1A2. The data set can be described thus: Activity of human recombinant CYP1A2 in supersomes assessed as enzyme-mediated drug metabolism at 0.05 to 0.1 uM after 30 mins by LC/MS analysis. As to conditions: 0.5 h. It counts as ADME. In outline:
as §1

Another data set has as its system CYP1A2. The data set can be described thus: Fraction unbound in human liver microsomes containing CYP1A2 after 60 mins. In kind it is ADME.
For the next data set, the system named is CYP2C8. The data set is described as follows: Fraction unbound in human liver microsomes containing CYP2C8 after 60 mins. In kind it is ADME.
The target in data set [5] is T4, Cytochrome P450 2C8 (Homo sapiens, UniProt P10632).
T4 sequence (P10632 whole entry): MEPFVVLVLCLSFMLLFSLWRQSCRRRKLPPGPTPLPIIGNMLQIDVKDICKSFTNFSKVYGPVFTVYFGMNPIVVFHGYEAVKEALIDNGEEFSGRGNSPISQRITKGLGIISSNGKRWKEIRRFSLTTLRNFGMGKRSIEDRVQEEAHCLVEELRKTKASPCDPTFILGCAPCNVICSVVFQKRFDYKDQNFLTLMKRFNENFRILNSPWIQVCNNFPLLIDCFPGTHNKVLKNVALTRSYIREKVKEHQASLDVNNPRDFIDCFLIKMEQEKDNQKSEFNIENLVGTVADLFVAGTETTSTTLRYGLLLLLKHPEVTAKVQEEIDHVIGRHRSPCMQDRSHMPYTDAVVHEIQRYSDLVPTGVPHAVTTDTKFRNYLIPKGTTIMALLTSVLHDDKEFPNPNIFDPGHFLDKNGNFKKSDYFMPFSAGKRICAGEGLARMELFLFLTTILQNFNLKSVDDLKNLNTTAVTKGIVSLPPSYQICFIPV
The data set can be described thus: Activity of human recombinant CYP2C8 in supersomes assessed as intrinsic clearance for enzyme-mediated drug metabolism by LC/MS analysis. It counts as ADME. The procedure, abridged:
(§2)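 N-DMI formation kinetics: imatinib 0.10–320 µM with CYP2C8 (33 pmol/ml, 4 min), CYP3A4 (13 pmol/ml, 3 min) or CYP3A5 (10 pmol/ml, 30 min), 0.1 mg/ml protein. Run in phosphate pH 7.4 with 1 mM NADPH at 37°C, in triplicate, read by LC-MS/MS. Fits used substrate-inhibition (CYP2C8, CYP3A4) or Michaelis–Menten (CYP3A5) models; CLint = Vmax/Km.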

Data set [6] addresses T4, Cytochrome P450 2C8. The data set can be described thus: Activity of human recombinant CYP2C8 in supersomes assessed as enzyme-mediated drug metabolism at 0.05 to 0.1 uM after 30 mins by LC/MS analysis. It counts as ADME. As to conditions: 0.5 h. In outline:
as §1

Data set [7] concerns the target T5, Cytochrome P450 2D6 (Homo sapiens, UniProt P10635). The data set is described as follows: Activity of human recombinant CYP2D6 in supersomes assessed as intrinsic clearance for enzyme-mediated drug metabolism by LC/MS analysis.
The subject of a further data set is CYP3A4. The data set is described as follows: Fraction unbound in human liver microsomes containing CYP3A4 after 60 mins. In kind it is ADME.
Another data set deals with CYP3A5. The data set can be described thus: Fraction unbound in human liver microsomes containing CYP3A5 after 60 mins. It counts as ADME.
Data set [8] concerns the target T2, Cytochrome P450 3A4. The data set can be described thus: Activity of human recombinant CYP3A4 in supersomes assessed as intrinsic clearance for enzyme-mediated drug metabolism by LC/MS analysis. In kind it is ADME. In outline: as §2
The target in data set [9] is T1, Cytochrome P450 3A5. The data set is described as follows: Activity of human recombinant CYP3A5 in supersomes assessed as intrinsic clearance for enzyme-mediated drug metabolism by LC/MS analysis. In kind it is ADME. The procedure, abridged:
as §2

For data set [10], the target named is T5, Cytochrome P450 2D6. The data set is described as follows: Activity of human recombinant CYP2D6 in supersomes assessed as enzyme-mediated drug metabolism at 0.05 to 0.1 uM after 30 mins by LC/MS analysis. It counts as ADME. Conditions: 0.5 h. In outline: as §1
The nature of data set [11]: Oral bioavailability in chronic myeloid leukemia patient. As to conditions: human, in vivo. It counts as ADME, organism-based.
The nature of data set [12]: Cmax in chronic myeloid leukemia patient at 400 mg, qd by multiple dose study. Conditions: human, in vivo. It counts as ADME, organism-based. Further details: dose 400 mg.

T5 sequence (P10635 whole entry): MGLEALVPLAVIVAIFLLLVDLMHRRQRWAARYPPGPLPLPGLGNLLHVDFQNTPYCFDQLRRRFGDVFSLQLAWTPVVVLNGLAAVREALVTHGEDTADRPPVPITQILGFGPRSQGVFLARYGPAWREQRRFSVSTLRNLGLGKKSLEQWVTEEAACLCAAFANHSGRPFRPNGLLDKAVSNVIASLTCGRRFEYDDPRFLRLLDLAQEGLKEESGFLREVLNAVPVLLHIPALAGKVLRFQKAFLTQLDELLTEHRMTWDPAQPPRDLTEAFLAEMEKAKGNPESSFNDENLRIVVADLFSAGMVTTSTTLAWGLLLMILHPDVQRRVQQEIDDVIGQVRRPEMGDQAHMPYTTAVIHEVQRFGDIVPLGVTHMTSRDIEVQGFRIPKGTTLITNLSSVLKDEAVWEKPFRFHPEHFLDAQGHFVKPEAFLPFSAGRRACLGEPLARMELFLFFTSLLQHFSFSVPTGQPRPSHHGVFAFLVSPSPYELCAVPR

As for `CS(=O)(=O)O.Cc1ccc(NC(=O)c2ccc(CN3CCNCC3)cc2)cc1Nc1nccc(-c2cccnc2)n1`, the Drug metabolism entry is “metabolite_not_detected” at Cytochrome P450 3A5 [1]; “metabolite_detected” on Cytochrome P450 3A4 [2]; “metabolite_not_detected” on Cytochrome P450 1A2 [4]; “metabolite_detected” at Cytochrome P450 2C8 [6]; “metabolite_not_detected” on Cytochrome P450 2D6 [10]. Further, the CL on Cytochrome P450 1A2 [3] was determined as 0.03 µL/min; on Cytochrome P450 2C8 [5] it was 0.06 µL/min; on Cytochrome P450 2D6 [7], 0.05 µL/min; on Cytochrome P450 3A4 [8] it was 0.5 µL/min; at Cytochrome P450 3A5 [9] it was 0.09 µL/min. Further, the fraction unbound at 1 h in the data set with CYP2D6, in the data set with CYP1A2, with CYP2C8, in the data set on CYP3A4 and in the data set on CYP3A5 was 0.8 in each case.
`CS(=O)(=O)O.Cc1ccc(NC(=O)c2ccc(CN3CCN(C)CC3)cc2)cc1Nc1nccc(-c2cccnc2)n1` [IMATINIB MESYLATE]: the bioavailability in data set [11] is over 97%. Also, the peak level in [12] (Cmax) was 2200 ng/mL.
